# Source: ChEMBL document CHEMBL5724801, “EUbOPEN Chemogenomics Library - Multiplex” (2024)
# Values joined by “and” are separate entries in the source; they are usually repeats but may differ in a detail not shown here. Identical values can stand only once.
# System: HEK-293T
# Test: Multiplex assay against HEK293T
# Type: toxicity, cell-based
# Conditions: human
# Method in brief: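 Four dyes were applied at seeding to live cells: Hoechst33342, BioTracker Green Microtubule Cytoskeleton Dye, MitoTracker Red and Annexin V Alexa Fluor 680. Imaging after compound addition used a CQ1 microscope at 37°C and 5% CO2. CellPathfinder machine-learning gating then sorted cells into Hoechst high-intensity objects or normal cells, normal cells into healthy, pyknosed or fragmented nuclei, and pyknosed cells into mitotic or apoptotic, with tubulin, mitochondrial-mass and membrane-permeability phenotypes given as per cents of healthy-nucleus cells.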
# [1] = 12 h, 1 µM, compound concentration 1 uM
# [2] = 12 h, 10 µM, compound concentration 10 uM
# [3] = 24 h, 1 µM, compound concentration 1 uM
# [4] = 24 h, 10 µM, compound concentration 10 uM
# [5] = 48 h, 1 µM, compound concentration 1 uM
# [6] = 48 h, 10 µM, compound concentration 10 uM
smiles,measurement,setting,value
CN(C)Cc1cccc(NC(=C2C(=O)Nc3cc(C(N)=O)ccc32)c2ccccc2)c1,Population Apoptotic (%),[1],11.04% and 8.47%
same,Population Fragmented Nuclei (%),[1],2.49% and 2.04%
same,Population Hoechst High Intensity Objects (%),[1],0.28% and 0%
same,Population Membrane Permeable-Phenotype (%),[1],0.51% and 7.69%
same,Population Mitochondria Different-Phenotype (%),[1],22.73% and 15.38%
same,Population Mitotic Cells (%),[1],88.96% and 91.53%
same,Population Normal (%),[1],99.72% and 100%
same,Population Pyknosed Nuclei (%),[1],42.66% and 80.27%
same,Total Cell Count,[1],362 and 147
same,Population Apoptotic (%),[2],15.53% and 28.8%
same,Population Fragmented Nuclei (%),[2],3.04% and 4.44%
same,Population Healthy Nuclei (%),[2],56.2% and 26.11%
same,Population Hoechst High Intensity Objects (%),[2],0.25% and 0%
same,Population Membrane Permeable-Phenotype (%),[2],0.45% and 2.13%
same,Population Mitochondria Different-Phenotype (%),[2],20.72% and 17.02%
same,Population Mitotic Cells (%),[2],84.47% and 71.2%
same,Population Normal (%),[2],99.75% and 100%
same,Population Pyknosed Nuclei (%),[2],40.76% and 69.44%
same,Population Tubulin-Different-Phenotype (%),[2],14.86% and 40.43%
same,Total Cell Count,[2],396 and 180
same,Population Apoptotic (%),[3],13.33% and 15.56%
same,Population Fragmented Nuclei (%),[3],0.9% and 4.61%
same,Population Healthy Nuclei (%),[3],77.6% and 36.18%
same,Population Hoechst High Intensity Objects (%),[3],0.18% and 0.65%
same,Population Membrane Permeable-Phenotype (%),[3],1.39% and 1.82%
same,Population Mitochondria Different-Phenotype (%),[3],9.47% and 14.55%
same,Population Mitotic Cells (%),[3],86.67% and 84.44%
same,Population Normal (%),[3],99.82% and 99.35%
same,Population Pyknosed Nuclei (%),[3],21.51% and 59.21%
same,Population Tubulin-Different-Phenotype (%),[3],13.16% and 7.27%
same,Population Apoptotic (%),[4],26.06% and 39.09%
same,Population Fragmented Nuclei (%),[4],1.76% and 3.57%
same,Population Healthy Nuclei (%),[4],66.02% and 40.31%
same,Population Hoechst High Intensity Objects (%),[4],0.19% and 0%
same,Population Membrane Permeable-Phenotype (%),[4],0.89% and 0%
same,Population Mitochondria Different-Phenotype (%),[4],22.78% and 25.32%
same,Population Mitotic Cells (%),[4],73.94% and 60.91%
same,Population Normal (%),[4],99.81% and 100%
same,Population Pyknosed Nuclei (%),[4],32.23% and 56.12%
same,Population Tubulin-Different-Phenotype (%),[4],32.25% and 18.99%
same,Total Cell Count,[4],513 and 196
same,Population Apoptotic (%),[5],10.07% and 19.05%
same,Population Fragmented Nuclei (%),[5],1.84% and 0.58%
same,Population Healthy Nuclei (%),[5],85.36% and 62.57%
same,Population Hoechst High Intensity Objects (%),[5],0%
same,Population Membrane Permeable-Phenotype (%),[5],5.39% and 0.93%
same,Population Mitochondria Different-Phenotype (%),[5],17.15% and 29.91%
same,Population Mitotic Cells (%),[5],89.93% and 80.95%
same,Population Normal (%),[5],100%
same,Population Pyknosed Nuclei (%),[5],12.8% and 36.84%
same,Population Apoptotic (%),[6],19.7% and 35.71%
same,Population Fragmented Nuclei (%),[6],2.75% and 2.37%
same,Population Healthy Nuclei (%),[6],80.73% and 58.89%
same,Population Hoechst High Intensity Objects (%),[6],0.12% and 0.39%
same,Population Membrane Permeable-Phenotype (%),[6],4.19% and 2.01%
same,Population Mitochondria Different-Phenotype (%),[6],43.1% and 38.26%
same,Population Mitotic Cells (%),[6],80.3% and 64.29%
same,Population Normal (%),[6],99.88% and 99.61%
same,Population Pyknosed Nuclei (%),[6],16.52% and 38.74%
C[C@H]1[C@H]2CC[C@H]3[C@@H]4CC=C5C[C@@H](N(C)C)CC[C@]5(C)[C@H]4CC[C@]23CN1C [CONESSINE],Population Apoptotic (%),[1],35% and 48%
same,Population Fragmented Nuclei (%),[1],5% and 4%
same,Population Healthy Nuclei (%),[1],78% and 85%
same,Population Hoechst High Intensity Objects (%),[1],6% and 8%
same,Population Membrane Permeable-Phenotype (%),[1],0%
same,Population Mitochondria Different-Phenotype (%),[1],39% and 58%
same,Population Mitotic Cells (%),[1],65% and 51%
same,Population Normal (%),[1],93% and 91%
same,Population Pyknosed Nuclei (%),[1],16% and 10%
same,Population Tubulin-Different-Phenotype (%),[1],26% and 22%
same,Total Cell Count,[1],400 and 356
same,Population Apoptotic (%),[2],35% and 59%
same,Population Fragmented Nuclei (%),[2],6% and 7%
same,Population Healthy Nuclei (%),[2],77% and 78%
same,Population Hoechst High Intensity Objects (%),[2],6% and 9%
same,Population Membrane Permeable-Phenotype (%),[2],1% and 0%
same,Population Mitochondria Different-Phenotype (%),[2],56% and 62%
same,Population Mitotic Cells (%),[2],65% and 40%
same,Population Normal (%),[2],93% and 90%
same,Population Pyknosed Nuclei (%),[2],15% and 14%
same,Population Tubulin-Different-Phenotype (%),[2],38% and 30%
same,Total Cell Count,[2],419 and 384
same,Population Apoptotic (%),[3],26% and 25%
same,Population Fragmented Nuclei (%),[3],9% and 8%
same,Population Healthy Nuclei (%),[3],80% and 81%
same,Population Hoechst High Intensity Objects (%),[3],5% and 4%
same,Population Membrane Permeable-Phenotype (%),[3],1% and 0%
same,Population Mitochondria Different-Phenotype (%),[3],22% and 34%
same,Population Mitotic Cells (%),[3],73% and 75%
same,Population Normal (%),[3],94% and 95%
same,Population Pyknosed Nuclei (%),[3],10%
same,Population Tubulin-Different-Phenotype (%),[3],17% and 16%
same,Total Cell Count,[3],514 and 484
same,Population Apoptotic (%),[4],27% and 47%
same,Population Fragmented Nuclei (%),[4],9%
same,Population Healthy Nuclei (%),[4],79% and 82%
same,Population Hoechst High Intensity Objects (%),[4],6% and 9%
same,Population Membrane Permeable-Phenotype (%),[4],1% and 0%
same,Population Mitochondria Different-Phenotype (%),[4],38% and 43%
same,Population Mitotic Cells (%),[4],72% and 52%
same,Population Normal (%),[4],93% and 90%
same,Population Pyknosed Nuclei (%),[4],11% and 7%
same,Population Tubulin-Different-Phenotype (%),[4],28% and 24%
same,Total Cell Count,[4],572 and 474
same,Population Apoptotic (%),[5],30% and 36%
same,Population Fragmented Nuclei (%),[5],9% and 10%
same,Population Healthy Nuclei (%),[5],82% and 83%
same,Population Hoechst High Intensity Objects (%),[5],2% and 4%
same,Population Membrane Permeable-Phenotype (%),[5],1%
same,Population Mitochondria Different-Phenotype (%),[5],18% and 20%
same,Population Mitotic Cells (%),[5],69% and 63%
same,Population Normal (%),[5],97% and 95%
same,Population Pyknosed Nuclei (%),[5],7% and 5%
same,Population Tubulin-Different-Phenotype (%),[5],12% and 11%
same,Total Cell Count,[5],735 and 630
same,Population Apoptotic (%),[6],27% and 36%
same,Population Fragmented Nuclei (%),[6],14% and 10%
same,Population Healthy Nuclei (%),[6],78% and 81%
same,Population Hoechst High Intensity Objects (%),[6],4% and 5%
same,Population Membrane Permeable-Phenotype (%),[6],1% and 0%
same,Population Mitochondria Different-Phenotype (%),[6],23% and 32%
same,Population Mitotic Cells (%),[6],72% and 63%
same,Population Normal (%),[6],95% and 94%
same,Population Pyknosed Nuclei (%),[6],6% and 7%
same,Population Tubulin-Different-Phenotype (%),[6],15% and 17%
same,Total Cell Count,[6],767 and 618
C[C@H](N)COC(=O)[C@@H](CCCCN)NC(=O)Cc1c(-c2ccc3ccccc3c2)[nH]c2c1ccc1ccccc12,Population Apoptotic (%),[1],22% and 51%
same,Population Fragmented Nuclei (%),[1],6% and 8%
same,Population Healthy Nuclei (%),[1],82% and 74%
same,Population Hoechst High Intensity Objects (%),[1],8%
same,Population Membrane Permeable-Phenotype (%),[1],0%
same,Population Mitochondria Different-Phenotype (%),[1],37% and 65%
same,Population Mitotic Cells (%),[1],77% and 48%
same,Population Normal (%),[1],91%
same,Population Pyknosed Nuclei (%),[1],10% and 16%
same,Population Tubulin-Different-Phenotype (%),[1],27% and 30%
same,Total Cell Count,[1],458 and 291
same,Population Apoptotic (%),[2],41% and 61%
same,Population Fragmented Nuclei (%),[2],7% and 5%
same,Population Healthy Nuclei (%),[2],78%
same,Population Hoechst High Intensity Objects (%),[2],11% and 7%
same,Population Membrane Permeable-Phenotype (%),[2],0%
same,Population Mitochondria Different-Phenotype (%),[2],60% and 72%
same,Population Mitotic Cells (%),[2],58% and 38%
same,Population Normal (%),[2],88% and 93%
same,Population Pyknosed Nuclei (%),[2],14% and 16%
same,Population Tubulin-Different-Phenotype (%),[2],54% and 50%
same,Total Cell Count,[2],435 and 343
same,Population Apoptotic (%),[3],25% and 54%
same,Population Fragmented Nuclei (%),[3],9% and 7%
same,Population Healthy Nuclei (%),[3],77% and 80%
same,Population Hoechst High Intensity Objects (%),[3],4% and 7%
same,Population Membrane Permeable-Phenotype (%),[3],0% and 1%
same,Population Mitochondria Different-Phenotype (%),[3],24% and 47%
same,Population Mitotic Cells (%),[3],75% and 45%
same,Population Normal (%),[3],95% and 92%
same,Population Pyknosed Nuclei (%),[3],12%
same,Population Tubulin-Different-Phenotype (%),[3],19% and 25%
same,Total Cell Count,[3],638 and 352
same,Population Apoptotic (%),[4],41% and 48%
same,Population Fragmented Nuclei (%),[4],6% and 9%
same,Population Healthy Nuclei (%),[4],78% and 80%
same,Population Hoechst High Intensity Objects (%),[4],6% and 7%
same,Population Membrane Permeable-Phenotype (%),[4],0%
same,Population Mitochondria Different-Phenotype (%),[4],57% and 54%
same,Population Mitotic Cells (%),[4],58% and 51%
same,Population Normal (%),[4],93% and 92%
same,Population Pyknosed Nuclei (%),[4],14% and 10%
same,Population Tubulin-Different-Phenotype (%),[4],45% and 42%
same,Total Cell Count,[4],539 and 439
same,Population Apoptotic (%),[5],15% and 37%
same,Population Fragmented Nuclei (%),[5],13% and 11%
same,Population Healthy Nuclei (%),[5],78% and 79%
same,Population Hoechst High Intensity Objects (%),[5],4%
same,Population Membrane Permeable-Phenotype (%),[5],2% and 0%
same,Population Mitochondria Different-Phenotype (%),[5],16% and 29%
same,Population Mitotic Cells (%),[5],84% and 62%
same,Population Normal (%),[5],95%
same,Population Pyknosed Nuclei (%),[5],7% and 9%
same,Population Tubulin-Different-Phenotype (%),[5],13% and 17%
same,Total Cell Count,[5],963 and 540
same,Population Apoptotic (%),[6],27% and 32%
same,Population Fragmented Nuclei (%),[6],13% and 14%
same,Population Healthy Nuclei (%),[6],78% and 79%
same,Population Hoechst High Intensity Objects (%),[6],6% and 4%
same,Population Membrane Permeable-Phenotype (%),[6],0%
same,Population Mitochondria Different-Phenotype (%),[6],44% and 43%
same,Population Mitotic Cells (%),[6],72% and 67%
same,Population Normal (%),[6],93% and 95%
same,Population Pyknosed Nuclei (%),[6],7% and 6%
same,Population Tubulin-Different-Phenotype (%),[6],33% and 35%
same,Total Cell Count,[6],781 and 681
